10 molecules from ChEMBL document CHEMBL1136360, “2,5-disubstituted 3,4-dihydro-2H-benzo[b][1,4]thiazepines as potent and selective V2 arginine vasopressin receptor antagonists” (Bioorg Med Chem Lett, 2003) can be followed below.

In test [1] the target is T1, Vasopressin V2 receptor (Homo sapiens, UniProt P30518). The test can be described thus: Ability to displace [3H]arginine vasopressin in cloned human V2 receptor. Summed up: (§1)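 Radioligand displacement of 3H-arginine vasopressin from cloned human V1a or V2 receptors. Single-concentration lines are read as percent inhibition at […].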
In test [2] the target is T2, Vasopressin V1a receptor (Homo sapiens, UniProt P37288). As to the kind of experiment: Ability to displace [3H]arginine vasopressin in cloned human V1a receptor. Summed up: as §1
Test [3] concerns Rattus norvegicus. As to the kind of experiment: Effect on urine volume at a dose of 10 mg/kg in hydrated 10 male rats was determined. The class given is functional. The essentials:
(§2)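 Conscious, hydrated male Sprague–Dawley rats dosed orally with test compound in 0.5% hydroxypropyl-methylcellulose vehicle, or with vehicle alone (3–100 mg/kg). Urine collected over 4 h. Urine volume (mL) and osmolality (mOsmol/Kg) reported as mean with error, about 10 animals per group. Significance judged at p<0.05 versus vehicle.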

Test [4] concerns Rattus norvegicus. As to the kind of experiment: Effect on urine volume at a dose of 30 mg/kg in hydrated 10 male rats was determined. The class given is functional. The essentials: as §2
Test [5] concerns Rattus norvegicus. The test can be described thus: Effect on urine volume at a dose of 3 mg/kg in hydrated 10 male rats was determined. The class given is functional. Summed up: as §2
In test [6] the test system is Rattus norvegicus. As to the kind of experiment: Effect on urine osmolality at a dose of 100 mg/kg in hydrated 10 male rats was determined. The class given is functional. Summed up: as §2
Test [7] relates to Rattus norvegicus. The test can be described thus: Effect on urine osmolality at a dose of 10 mg/kg in hydrated 10 male rats was determined. The class given is functional. Summed up:
as §2

For test [8], the system named is Rattus norvegicus. The test can be described thus: Effect on urine osmolality at a dose of 30 mg/kg in hydrated 10 male rats was determined. The class given is functional. The essentials: as §2
Test [9] concerns the target T1, Vasopressin V2 receptor. As to the kind of experiment: Inhibition of vasopressin induced cAMP accumulation in human V2 receptor expressing cells. The class given is functional. The essentials:
(§3)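 Functional antagonism in cells expressing the human receptor. For V2, inhibition of vasopressin-induced cAMP accumulation. For V1a, inhibition of vasopressin-induced calcium mobilization.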
For orientation: Cyclic AMP is a second messenger, typically raised through Gs and lowered through Gi signalling.

The test system of test [10] is Rattus norvegicus. The test can be described thus: Effect on urine osmolality at a dose of 3 mg/kg in hydrated 10 male rats was determined. The class given is functional. Summed up: as §2
The target in test [11] is T2, Vasopressin V1a receptor. The test can be described thus: Inhibition of vasopressin induced calcium […] in human V1a receptor expressing cells. The class given is functional. Summed up:
as §3

Test [12] has as its system Rattus norvegicus. The test can be described thus: Effect on urine volume at a dose of 100 mg/kg in hydrated 10 male rats was determined.

T1 sequence (P30518 whole entry): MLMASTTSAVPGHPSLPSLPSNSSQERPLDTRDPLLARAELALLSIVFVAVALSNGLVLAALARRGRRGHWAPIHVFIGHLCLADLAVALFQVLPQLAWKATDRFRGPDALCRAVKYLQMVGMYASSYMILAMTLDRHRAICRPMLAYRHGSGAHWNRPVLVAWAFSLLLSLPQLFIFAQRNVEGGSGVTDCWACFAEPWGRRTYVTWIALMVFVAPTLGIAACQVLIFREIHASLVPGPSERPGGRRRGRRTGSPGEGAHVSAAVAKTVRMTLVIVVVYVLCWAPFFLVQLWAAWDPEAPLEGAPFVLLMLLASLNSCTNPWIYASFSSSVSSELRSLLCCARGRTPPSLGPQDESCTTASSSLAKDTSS
T2 sequence (P37288 whole entry): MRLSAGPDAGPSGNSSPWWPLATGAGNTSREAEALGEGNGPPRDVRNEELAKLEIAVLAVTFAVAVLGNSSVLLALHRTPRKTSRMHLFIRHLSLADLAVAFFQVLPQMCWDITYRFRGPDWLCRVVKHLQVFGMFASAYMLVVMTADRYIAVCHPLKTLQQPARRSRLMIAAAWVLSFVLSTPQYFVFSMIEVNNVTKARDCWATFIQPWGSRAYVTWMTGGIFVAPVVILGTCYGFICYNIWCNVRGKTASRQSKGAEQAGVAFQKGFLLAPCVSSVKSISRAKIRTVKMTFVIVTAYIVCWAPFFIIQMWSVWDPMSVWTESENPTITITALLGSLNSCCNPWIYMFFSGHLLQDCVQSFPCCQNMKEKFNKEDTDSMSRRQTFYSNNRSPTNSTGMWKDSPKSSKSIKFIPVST

As to `O=C(Nc1ccc(C(=O)N2CCC(CCF)Sc3ccccc32)cc1)c1ccccc1-c1ccccc1` (centres undefined), the values for the half-maximal inhibitory concentration (IC50) in test [1] and in test [2] were 85 nM and 180 nM, respectively.

Regarding `O=C(Nc1ccc(C(=O)N2CCC(CC(F)F)Sc3ccccc32)cc1)c1ccccc1-c1ccccc1` (centres undefined), the IC50 (usually the concentration at which inhibition is half-maximal) in [1] was found to be 100 nM; in test [2] it was 160 nM.

For the molecule `O=C(O)C[C@@H]1CCN(C(=O)c2ccc(NC(=O)c3ccccc3-c3ccccc3)cc2)c2ccccc2S1`, the Urine volume in test [3] is 7.3 mL; in test [4], 15.7 mL; in test [5], 2.2 mL; in [12], 13.8 mL. In addition, the Urine osmolality is 177 mOsmol kg-1 in test [6], 299 mOsmol kg-1 in test [7], 161 mOsmol kg-1 in test [8] and 529 mOsmol kg-1 in test [10]. For the same molecule, the IC50 in [1] amounted to 8 nM; in [9], 30 nM; in test [2], 1140 nM; in test [11], 1760 nM.

Regarding `O=C(Nc1ccc(C(=O)N2CCC(CCO)Sc3ccccc32)cc1)c1ccccc1-c1ccccc1` (centres undefined), the IC50 amounted to 8 nM in test [1], 100 nM in test [9], 97 nM in test [2] and 150 nM in test [11].

As for `CN(C)CC1CCN(C(=O)c2ccc(NC(=O)c3ccccc3-c3ccccc3)cc2)c2ccccc2S1` (centres undefined), the IC50 came out at 430 nM in test [1] and 1200 nM in test [2].

For the molecule `O=C(O)CC1CCN(C(=O)c2ccc(NC(=O)c3ccccc3-c3ccccc3)cc2)c2ccccc2S1` (centres undefined), the IC50 in test [1] turned out to be 7 nM; in [9], 40 nM; in test [2], 729 nM; in test [11] it was 740 nM.

As for `O=C(O)CC[C@H]1CCN(C(=O)c2ccc(NC(=O)c3ccccc3-c3ccccc3)cc2)c2ccccc2S1`, the IC50 in test [1] stood at 15 nM; in [9], 30 nM; in test [2], 140 nM; in [11] it was 2010 nM.

Regarding `O=C(O)CC[C@@H]1CCN(C(=O)c2ccc(NC(=O)c3ccccc3-c3ccccc3)cc2)c2ccccc2S1`, the IC50 was 16 nM in test [1], 40 nM in test [9], 314 nM in test [2] and 4630 nM in [11].

Take `O=C(O)C[C@H]1CCN(C(=O)c2ccc(NC(=O)c3ccccc3-c3ccccc3)cc2)c2ccccc2S1`: the half-inhibitory concentration (IC50) in [1] is 7 nM; in test [9], 36 nM; in [2], 440 nM; in test [11], 2130 nM.

`O=C(Nc1ccc(C(=O)N2CCC(CCS(=O)(=O)O)Sc3ccccc32)cc1)c1ccccc1-c1ccccc1` (centres undefined) had an IC50 in [2] of 1150 nM.
